# Activity calls are given as the source filed them. The rule behind the calls is not given here.
# Tests used:
# [1] = biological target: T1, Autotaxin (Homo sapiens, UniProt Q13822); assay: Inhibition of recombinant human C-terminal FLAg-tagged ATX nucleotide pyrophosphate phosphatase activity expressed in baculovirus infected sf9 cells using pNP-TMP as substrate measured every 2 mins for 1 hr by fluorescence assay
# [2] = biological target: T2, Glycerophosphocholine cholinephosphodiesterase ENPP6 (Homo sapiens) (UniProt Q6UWR7); assay: Inhibition of ENPP6 (unknown origin) using pNPPC as substrate measured every 2 mins for 1 hr by […]
# T2 sequence (whole entry): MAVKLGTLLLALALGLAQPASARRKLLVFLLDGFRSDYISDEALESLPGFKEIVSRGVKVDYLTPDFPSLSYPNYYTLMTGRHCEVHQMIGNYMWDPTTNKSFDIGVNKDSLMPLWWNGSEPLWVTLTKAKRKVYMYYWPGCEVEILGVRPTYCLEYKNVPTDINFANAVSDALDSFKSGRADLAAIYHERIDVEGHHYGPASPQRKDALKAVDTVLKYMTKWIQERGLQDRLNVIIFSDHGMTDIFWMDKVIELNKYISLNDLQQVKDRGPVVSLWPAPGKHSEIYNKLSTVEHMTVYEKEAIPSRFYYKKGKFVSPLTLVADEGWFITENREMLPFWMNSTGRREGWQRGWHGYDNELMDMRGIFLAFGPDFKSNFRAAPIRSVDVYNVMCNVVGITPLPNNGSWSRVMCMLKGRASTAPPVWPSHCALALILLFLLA
# Method in brief: (§1)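 10 nM ENPP6 or ENPP7, 10 μM pNPPC, compound 0–10 μM, triplicate; ENPP6 buffer 100 mM Tris, 500 mM NaCl, 0.05% Triton pH 9.0; ENPP7 buffer 50 mM Tris, 150 mM NaCl, 10 mM taurocholate pH 8.5; 405 nm absorbance every 2 min for 1 h.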
# [3] = biological target: T3, Ectonucleotide pyrophosphatase/phosphodiesterase family member 7 (Homo sapiens) (UniProt Q6UWV6); assay: Inhibition of ENPP7 (unknown origin) using pNPPC as substrate measured every 2 mins for 1 hr by […]; method in brief: as §1
# T3 sequence (whole entry): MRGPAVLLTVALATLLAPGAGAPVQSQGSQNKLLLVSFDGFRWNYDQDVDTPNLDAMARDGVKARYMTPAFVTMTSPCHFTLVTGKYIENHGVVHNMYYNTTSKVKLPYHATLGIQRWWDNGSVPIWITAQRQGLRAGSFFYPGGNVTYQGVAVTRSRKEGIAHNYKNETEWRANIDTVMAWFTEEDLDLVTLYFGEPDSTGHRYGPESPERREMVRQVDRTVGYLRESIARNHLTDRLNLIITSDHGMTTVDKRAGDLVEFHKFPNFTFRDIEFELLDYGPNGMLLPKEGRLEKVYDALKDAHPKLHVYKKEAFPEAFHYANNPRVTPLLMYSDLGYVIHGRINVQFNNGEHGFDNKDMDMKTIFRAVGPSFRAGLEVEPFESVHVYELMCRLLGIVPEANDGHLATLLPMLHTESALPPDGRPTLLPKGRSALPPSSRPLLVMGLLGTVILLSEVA
# [4] = biological target: T1, Autotaxin; assay: Inhibition of recombinant human C-terminal FLAg-tagged ATX lysophospholipase D activity expressed in baculovirus infected sf9 cells using FRET based FS-3 substrate measured every 2 mins for 1 hr by fluorescence assay
# [5] = biological target: Lysophosphatidic acid receptor 1 (Homo sapiens, UniProt Q92633); assay: Antagonist activity at LPA1 receptor (unknown origin) expressed in rat RH7777 cells assessed as inhibition of LPA-induced intracellular calcium level measured every 3.42 secs for 70 secs by Fura-2-AM dye based fluorescence assay; format: functional, cell-based
# Chain of Lysophosphatidic acid receptor 1 (Q92633 whole entry): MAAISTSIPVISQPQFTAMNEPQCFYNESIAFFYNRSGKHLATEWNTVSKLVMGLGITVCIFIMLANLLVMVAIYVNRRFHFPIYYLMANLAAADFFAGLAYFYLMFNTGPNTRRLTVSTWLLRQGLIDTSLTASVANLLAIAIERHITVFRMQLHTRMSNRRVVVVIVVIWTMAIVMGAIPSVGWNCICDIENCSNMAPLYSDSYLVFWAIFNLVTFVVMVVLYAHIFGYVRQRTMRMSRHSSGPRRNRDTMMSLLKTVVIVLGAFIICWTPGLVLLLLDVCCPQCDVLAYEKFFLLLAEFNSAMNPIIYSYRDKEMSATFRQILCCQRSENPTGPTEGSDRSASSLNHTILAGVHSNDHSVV
# [6] = biological target: T4, Lysophosphatidic acid receptor 3 (Homo sapiens) (UniProt Q9UBY5); assay: Antagonist activity at LPA3 receptor (unknown origin) expressed in rat RH7777 cells assessed as inhibition of LPA-induced intracellular calcium level up to 100 uM measured every 3.42 secs for 70 secs by Fura-2-AM dye based fluorescence assay; format: functional, cell-based
# T4 sequence (whole entry): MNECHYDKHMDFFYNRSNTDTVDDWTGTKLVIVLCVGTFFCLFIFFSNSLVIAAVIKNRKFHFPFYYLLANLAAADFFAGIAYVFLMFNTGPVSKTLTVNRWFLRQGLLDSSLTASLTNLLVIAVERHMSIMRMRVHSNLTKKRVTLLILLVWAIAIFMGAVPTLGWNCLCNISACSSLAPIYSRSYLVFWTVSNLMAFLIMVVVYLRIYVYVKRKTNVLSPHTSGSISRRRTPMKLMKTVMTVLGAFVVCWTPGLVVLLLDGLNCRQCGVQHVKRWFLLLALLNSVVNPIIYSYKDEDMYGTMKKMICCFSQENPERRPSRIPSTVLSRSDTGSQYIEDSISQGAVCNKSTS
# [7] = biological target: Lysophosphatidic acid receptor 2 (Homo sapiens) (UniProt Q9HBW0); assay: Antagonist activity at LPA2 receptor (unknown origin) expressed in MEF cells assessed as inhibition of LPA-induced intracellular calcium level up to 100 uM measured every 3.42 secs for 70 secs by Fura-2-AM dye based fluorescence assay; format: functional, cell-based
# Chain of Lysophosphatidic acid receptor 2 (Homo sapiens) (Q9HBW0 whole entry): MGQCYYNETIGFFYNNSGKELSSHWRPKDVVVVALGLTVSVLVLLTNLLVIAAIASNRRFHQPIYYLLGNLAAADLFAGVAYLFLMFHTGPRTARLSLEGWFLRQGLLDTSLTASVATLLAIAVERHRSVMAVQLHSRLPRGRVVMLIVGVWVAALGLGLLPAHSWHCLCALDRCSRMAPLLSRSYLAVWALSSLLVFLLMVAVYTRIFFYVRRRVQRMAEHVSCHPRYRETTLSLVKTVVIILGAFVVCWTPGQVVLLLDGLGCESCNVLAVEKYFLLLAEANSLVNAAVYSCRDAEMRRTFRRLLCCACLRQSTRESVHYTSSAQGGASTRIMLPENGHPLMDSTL
# [8] = biological target: Lysophosphatidic acid receptor 4 (Homo sapiens) (UniProt Q99677); assay: Antagonist activity at LPA4 receptor (unknown origin) expressed in CHO cells assessed as inhibition of LPA-induced intracellular calcium level up to 100 uM measured every 3.42 secs for 70 secs by Fura-2-AM dye based fluorescence assay; format: functional, cell-based
# Chain of Lysophosphatidic acid receptor 4 (Homo sapiens) (Q99677 whole entry): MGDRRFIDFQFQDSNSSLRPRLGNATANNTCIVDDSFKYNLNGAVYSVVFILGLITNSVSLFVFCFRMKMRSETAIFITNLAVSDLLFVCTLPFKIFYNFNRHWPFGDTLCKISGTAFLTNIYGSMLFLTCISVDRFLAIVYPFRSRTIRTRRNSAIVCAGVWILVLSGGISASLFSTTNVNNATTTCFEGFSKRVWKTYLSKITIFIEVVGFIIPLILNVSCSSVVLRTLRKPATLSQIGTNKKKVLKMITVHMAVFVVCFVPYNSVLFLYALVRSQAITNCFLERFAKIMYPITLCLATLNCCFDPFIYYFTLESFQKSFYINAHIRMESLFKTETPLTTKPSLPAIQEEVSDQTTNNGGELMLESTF
# [9] = biological target: Lysophosphatidic acid receptor 5 (Homo sapiens) (UniProt Q9H1C0); assay: Antagonist activity at FLAG-tagged LPA5 receptor (unknown origin) expressed in rat B103 cells assessed as inhibition of LPA-induced intracellular calcium level up to 100 uM measured every 3.42 secs for 70 secs by Fura-2-AM dye based fluorescence assay; format: functional, cell-based
# Chain of Lysophosphatidic acid receptor 5 (Homo sapiens) (Q9H1C0 whole entry): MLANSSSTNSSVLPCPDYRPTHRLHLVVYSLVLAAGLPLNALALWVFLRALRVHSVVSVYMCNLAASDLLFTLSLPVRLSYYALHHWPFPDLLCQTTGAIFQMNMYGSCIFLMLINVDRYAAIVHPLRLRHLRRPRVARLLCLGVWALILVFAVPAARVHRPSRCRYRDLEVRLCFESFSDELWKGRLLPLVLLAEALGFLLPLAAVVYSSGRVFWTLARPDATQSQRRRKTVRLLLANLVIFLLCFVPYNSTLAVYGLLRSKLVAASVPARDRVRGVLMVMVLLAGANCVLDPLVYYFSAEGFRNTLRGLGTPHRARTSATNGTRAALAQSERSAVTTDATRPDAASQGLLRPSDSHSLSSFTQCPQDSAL
# [10] = biological target: T1, Autotaxin; assay: Competitive inhibition of recombinant human C-terminal FLAg-tagged ATX expressed in baculovirus infected sf9 cells using varying levels of FRET based FS-3 substrate at 0.5 to 2 times IC50 measured every 2 mins for 1 hr by Michaelis-Menten plot analysis
# [11] = biological target: T1, Autotaxin; assay: Inhibition of ATX (unknown origin) expressed in human A2058 cells assessed as inhibition of LPC-induced cell invasion after 20 hrs by calcein-AM dye based matrigel-mediated Boyden chamber assay
# [12] = biological target: T1, Autotaxin; assay: Inhibition of ATX (unknown origin) expressed in human A2058 cells assessed as inhibition of LPC-induced cell invasion at 10 uM after 20 hrs by calcein-AM dye based matrigel-mediated Boyden chamber assay
inhibition [1],inhibition [2],inhibition [3],IC50 [4],SMILES,further results
inactive,inactive,inactive,–,O=C(Nc1c(F)c(F)c(F)c(F)c1F)c1cc(S(=O)(=O)N2CCOCC2)c(Cl)cc1Cl,–
inactive,inactive,inactive,18 nM,O=C(Nc1cc(F)c(F)c(F)c1Br)c1cc(S(=O)(=O)N2CCOCC2)c(Cl)cc1Cl,IC50 [5]: Not Active; inhibition [6]: inactive; inhibition [7]: inactive; inhibition [8]: inactive; inhibition [9]: inactive
inactive,inactive,inactive,> 1000 nM,O=S(=O)(c1cc(-c2nc3cc(F)c(F)cc3[nH]2)c(Cl)cc1Cl)N1CCOCC1,–
inactive,inactive,inactive,98 nM,O=S(=O)(c1cc(C(=S)Nc2cc(Cl)c(F)c(Cl)c2)c(Cl)cc1Cl)N1CCOCC1,–
inactive,inactive,inactive,> 1000 nM,O=S(=O)(Nc1cc(S(=O)(=O)N2CCOCC2)c(Cl)cc1Cl)c1cccc(F)c1,–
inactive,inactive,inactive,> 1000 nM,COc1cc(Cl)c(C(=O)Nc2cc(F)c(C(=O)O)c(F)c2)cc1S(=O)(=O)N1CCOCC1,–
inactive,inactive,inactive,> 1000 nM,O=C(Nc1cc(F)c(F)c(F)c1)c1cc(NN2CCOCC2)c(Cl)cc1Cl,–
inactive,inactive,inactive,–,N#Cc1c(F)cc(NC(=O)c2cc(S(=O)(=O)N3CCOCC3)c(Cl)cc2Cl)cc1F,–
inactive,inactive,inactive,–,O=S(=O)(c1cc(C(=S)Nc2cccc(F)c2)c(Cl)cc1Cl)N1CCOCC1,–
inactive,inactive,inactive,> 1000 nM,O=S(=O)(c1cc(N(S(=O)(=O)c2cccc(F)c2)S(=O)(=O)c2cccc(F)c2)c(Cl)cc1Cl)N1CCOCC1,–
inactive,inactive,inactive,–,O=S(=O)(c1cc(CNc2cc(F)c(F)c(F)c2)c(Cl)cc1Cl)N1CCOCC1,–
inactive,inactive,inactive,–,COC(=O)c1c(F)cc(NC(=O)c2cc(S(=O)(=O)N3CCOCC3)c(Cl)cc2Cl)cc1F,–
inactive,inactive,inactive,–,CN1CCN(S(=O)(=O)c2cc(C(=O)Nc3cc(Cl)c(F)c(Cl)c3)c(Cl)cc2Cl)CC1,–
inactive,inactive,inactive,> 1000 nM,O=S(=O)(c1cc(-c2nc3cccc(F)c3o2)c(Cl)cc1Cl)N1CCOCC1,–
inactive,inactive,inactive,> 1000 nM,O=S(=O)(Nc1cccc(F)c1)c1cc(S(=O)(=O)N2CCOCC2)c(Cl)cc1Cl,–
inactive,inactive,inactive,> 1000 nM,COc1cc(NC(=O)c2cc(S(=O)(=O)N3CCOCC3)c(Cl)cc2Cl)cc(OC)c1OC,–
inactive,inactive,inactive,> 1000 nM,O=C(Nc1cc(Cl)c(Cl)c(Cl)c1)c1cc(S(=O)(=O)N2CCOCC2)c(Cl)cc1Cl,–
inactive,inactive,inactive,–,CN1CCN(S(=O)(=O)c2cc(C(=S)Nc3cc(Cl)c(F)c(Cl)c3)c(Cl)cc2Cl)CC1,–
inactive,inactive,inactive,> 1000 nM,O=S(=O)(Nc1cc(F)c(F)c(F)c1)c1cc(S(=O)(=O)N2CCOCC2)c(Cl)cc1Cl,–
inactive,inactive,inactive,> 1000 nM,CN(C(=O)c1cc(S(=O)(=O)N2CCOCC2)c(Cl)cc1Cl)c1cccc(F)c1,–
inactive,inactive,inactive,–,O=C(Nc1ccc(F)c(F)c1)c1cc(S(=O)(=O)N2CCOCC2)c(Cl)cc1Cl,inhibition [10]: Active; inhibition [11]: Dose-dependent effect; inhibition [12]: Active
inactive,inactive,inactive,70 nM,O=S(=O)(c1cc(C(=S)Nc2ccc(F)c(F)c2)c(Cl)cc1Cl)N1CCOCC1,–
inactive,inactive,inactive,> 1000 nM,CS(=O)(=O)N(C(=O)c1cc(NN2CCOCC2)c(Cl)cc1Cl)c1cc(F)c(F)c(F)c1,–
inactive,inactive,inactive,–,CN1CCN(S(=O)(=O)c2cc(C(=O)Nc3cc(F)c(F)c(F)c3)c(Cl)cc2Cl)CC1,–
inactive,inactive,inactive,> 1000 nM,O=S(=O)(c1cc(CNc2ccc(F)c(F)c2)c(Cl)cc1Cl)N1CCOCC1,–

# — ChEMBL document CHEMBL3997796 (J Med Chem, 2017)
